Test system: HEK-293T
Experiment: Multiplex assay against HEK293T;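 as to Population Tubulin-Different-Phenotype (%): share of the cells with healthy nuclei that show this phenotype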
Type: toxicity, cell-based
Settings: human
Summary of the method: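 Four dyes were applied at seeding to live cells: Hoechst33342, BioTracker Green Microtubule Cytoskeleton Dye, MitoTracker Red and Annexin V Alexa Fluor 680. Imaging after compound addition used a CQ1 microscope at 37°C and 5% CO2. CellPathfinder machine-learning gating then sorted cells into Hoechst high-intensity objects or normal cells, normal cells into healthy, pyknosed or fragmented nuclei, and pyknosed cells into mitotic or apoptotic, with tubulin, mitochondrial-mass and membrane-permeability phenotypes given as per cents of healthy-nucleus cells.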

[1] = 12 h, 1 µM, compound concentration 1 uM, replicate 1
[2] = 12 h, 1 µM, compound concentration 1 uM, replicate 2
[3] = 12 h, 10 µM, compound concentration 10 uM, replicate 1
[4] = 12 h, 10 µM, compound concentration 10 uM, replicate 2
[5] = 24 h, 1 µM, compound concentration 1 uM, replicate 1
[6] = 24 h, 1 µM, compound concentration 1 uM, replicate 2
[7] = 24 h, 10 µM, compound concentration 10 uM, replicate 1
[8] = 24 h, 10 µM, compound concentration 10 uM, replicate 2
[9] = 48 h, 1 µM, compound concentration 1 uM, replicate 1
[10] = 48 h, 1 µM, compound concentration 1 uM, replicate 2
[11] = 48 h, 10 µM, compound concentration 10 uM, replicate 1
[12] = 48 h, 10 µM, compound concentration 10 uM, replicate 2

With `CN1C(=O)[C@@H](NC(=O)c2cc3ccccc3[nH]2)N=C(c2ccccc2)c2ccccc21` [DEVAZEPIDE] the “Population Apoptotic (%)” value [1] was 49%, the “Population Fragmented Nuclei (%)” value [1] was 9% and the “Population Healthy Nuclei (%)” value [1] was 38%. The “Population Hoechst High Intensity Objects (%)” value [1] was 11%, the “Population Membrane Permeable-Phenotype (%)” value [1] was 8% and the “Population Mitochondria Different-Phenotype (%)” value [1] was 73%. The “Population Mitotic Cells (%)” value [1] was 50%, the “Population Normal (%)” value [1] was 88% and the “Population Pyknosed Nuclei (%)” value [1] was 52%. For the same compound, the “Population Tubulin-Different-Phenotype (%)” value [1] was 50%, the “Total Cell Count” value [1] was 314 and the “Population Apoptotic (%)” value [2] was 12%. For the same compound, the “Population Fragmented Nuclei (%)” value [2] was 6%, the “Population Healthy Nuclei (%)” value [2] was 36% and the “Population Hoechst High Intensity Objects (%)” value [2] was 3%. The “Population Membrane Permeable-Phenotype (%)” value [2] was 9%, the “Population Mitochondria Different-Phenotype (%)” value [2] was 34% and the “Population Mitotic Cells (%)” value [2] was 87%. For the same compound, the “Population Normal (%)” value [2] was 96%, the “Population Pyknosed Nuclei (%)” value [2] was 56% and the “Population Tubulin-Different-Phenotype (%)” value [2] was 28%. The “Total Cell Count” value [2] was 205, the “Population Apoptotic (%)” value [3] was 58% and the “Population Fragmented Nuclei (%)” value [3] was 11%. The “Population Healthy Nuclei (%)” value [3] was 24%, the “Population Hoechst High Intensity Objects (%)” value [3] was 15% and the “Population Membrane Permeable-Phenotype (%)” value [3] was 5%. For the same compound, the “Population Mitochondria Different-Phenotype (%)” value [3] was 88%, the “Population Mitotic Cells (%)” value [3] was 41% and the “Population Normal (%)” value [3] was 84%. For the same compound, the “Population Pyknosed Nuclei (%)” value [3] was 63%, the “Population Tubulin-Different-Phenotype (%)” value [3] was 76% and the “Total Cell Count” value [3] was 287. For the same compound, the “Population Apoptotic (%)” value [4] was 25%, the “Population Fragmented Nuclei (%)” value [4] was 4% and the “Population Healthy Nuclei (%)” value [4] was 34%. The “Population Hoechst High Intensity Objects (%)” value [4] was 3%, the “Population Membrane Permeable-Phenotype (%)” value [4] was 15% and the “Population Mitochondria Different-Phenotype (%)” value [4] was 48%. For the same compound, the “Population Mitotic Cells (%)” value [4] was 74%, the “Population Normal (%)” value [4] was 96% and the “Population Pyknosed Nuclei (%)” value [4] was 60%. For the same compound, the “Population Tubulin-Different-Phenotype (%)” value [4] was 66%, the “Total Cell Count” value [4] was 228 and the “Population Apoptotic (%)” value [5] was 48%. For the same compound, the “Population Fragmented Nuclei (%)” value [5] was 11%, the “Population Healthy Nuclei (%)” value [5] was 36% and the “Population Hoechst High Intensity Objects (%)” value [5] was 13%. For the same compound, the “Population Membrane Permeable-Phenotype (%)” value [5] was 3%, the “Population Mitochondria Different-Phenotype (%)” value [5] was 67% and the “Population Mitotic Cells (%)” value [5] was 51%. The “Population Normal (%)” value [5] was 86%, the “Population Pyknosed Nuclei (%)” value [5] was 51% and the “Population Tubulin-Different-Phenotype (%)” value [5] was 52%. The “Total Cell Count” value [5] was 327, the “Population Apoptotic (%)” value [6] was 14% and the “Population Fragmented Nuclei (%)” value [6] was 4%. For the same compound, the “Population Healthy Nuclei (%)” value [6] was 57%, the “Population Hoechst High Intensity Objects (%)” value [6] was 2% and the “Population Membrane Permeable-Phenotype (%)” value [6] was 15%. For the same compound, the “Population Mitochondria Different-Phenotype (%)” value [6] was 20%, the “Population Mitotic Cells (%)” value [6] was 85% and the “Population Normal (%)” value [6] was 97%. For the same compound, the “Population Pyknosed Nuclei (%)” value [6] was 37%, the “Population Tubulin-Different-Phenotype (%)” value [6] was 34% and the “Total Cell Count” value [6] was 231. For the same compound, the “Population Apoptotic (%)” value [7] was 56%, the “Population Fragmented Nuclei (%)” value [7] was 16% and the “Population Healthy Nuclei (%)” value [7] was 15%. For the same compound, the “Population Hoechst High Intensity Objects (%)” value [7] was 17%, the “Population Membrane Permeable-Phenotype (%)” value [7] was 5% and the “Population Mitochondria Different-Phenotype (%)” value [7] was 91%. The “Population Mitotic Cells (%)” value [7] was 43%, the “Population Normal (%)” value [7] was 82% and the “Population Pyknosed Nuclei (%)” value [7] was 67%. For the same compound, the “Population Tubulin-Different-Phenotype (%)” value [7] was 91%, the “Total Cell Count” value [7] was 284 and the “Population Apoptotic (%)” value [8] was 41%. The “Population Fragmented Nuclei (%)” value [8] was 7%, the “Population Healthy Nuclei (%)” value [8] was 46% and the “Population Hoechst High Intensity Objects (%)” value [8] was 4%. The “Population Membrane Permeable-Phenotype (%)” value [8] was 15%, the “Population Mitochondria Different-Phenotype (%)” value [8] was 47% and the “Population Mitotic Cells (%)” value [8] was 58%. For the same compound, the “Population Normal (%)” value [8] was 95%, the “Population Pyknosed Nuclei (%)” value [8] was 46% and the “Population Tubulin-Different-Phenotype (%)” value [8] was 74%. For the same compound, the “Total Cell Count” value [8] was 245, the “Population Apoptotic (%)” value [9] was 50% and the “Population Fragmented Nuclei (%)” value [9] was 15%. The “Population Healthy Nuclei (%)” value [9] was 28%, the “Population Hoechst High Intensity Objects (%)” value [9] was 16% and the “Population Membrane Permeable-Phenotype (%)” value [9] was 6%. For the same compound, the “Population Mitochondria Different-Phenotype (%)” value [9] was 48%, the “Population Mitotic Cells (%)” value [9] was 50% and the “Population Normal (%)” value [9] was 83%. For the same compound, the “Population Pyknosed Nuclei (%)” value [9] was 55%, the “Population Tubulin-Different-Phenotype (%)” value [9] was 41% and the “Total Cell Count” value [9] was 356. For the same compound, the “Population Apoptotic (%)” value [10] was 9%, the “Population Fragmented Nuclei (%)” value [10] was 5% and the “Population Healthy Nuclei (%)” value [10] was 74%. For the same compound, the “Population Hoechst High Intensity Objects (%)” value [10] was 4%, the “Population Membrane Permeable-Phenotype (%)” value [10] was 7% and the “Population Mitochondria Different-Phenotype (%)” value [10] was 11%. For the same compound, the “Population Mitotic Cells (%)” value [10] was 90%, the “Population Normal (%)” value [10] was 95% and the “Population Pyknosed Nuclei (%)” value [10] was 20%. For the same compound, the “Population Tubulin-Different-Phenotype (%)” value [10] was 34%, the “Total Cell Count” value [10] was 361 and the “Population Apoptotic (%)” value [11] was 66%. For the same compound, the “Population Fragmented Nuclei (%)” value [11] was 24%, the “Population Healthy Nuclei (%)” value [11] was 6% and the “Population Hoechst High Intensity Objects (%)” value [11] was 22%. The “Population Membrane Permeable-Phenotype (%)” value [11] was 7%, the “Population Mitochondria Different-Phenotype (%)” value [11] was 100% and the “Population Mitotic Cells (%)” value [11] was 33%. The “Population Normal (%)” value [11] was 77%, the “Population Pyknosed Nuclei (%)” value [11] was 69% and the “Population Tubulin-Different-Phenotype (%)” value [11] was 84%. For the same compound, the “Total Cell Count” value [11] was 276, the “Population Apoptotic (%)” value [12] was 63% and the “Population Fragmented Nuclei (%)” value [12] was 12%. The “Population Healthy Nuclei (%)” value [12] was 44%, the “Population Hoechst High Intensity Objects (%)” value [12] was 5% and the “Population Membrane Permeable-Phenotype (%)” value [12] was 22%. The “Population Mitochondria Different-Phenotype (%)” value [12] was 41%, the “Population Mitotic Cells (%)” value [12] was 36% and the “Population Normal (%)” value [12] was 94%. The “Population Pyknosed Nuclei (%)” value [12] was 43%, the “Population Tubulin-Different-Phenotype (%)” value [12] was 64% and the “Total Cell Count” value [12] was 237.
